In article PMC8453771 (Journal of Clinical Pharmacology, 2021):
Where two headings read alike, the source gives them in different places. Each block holds one compound with its values, some of them ahead of it.

What was measured:
[1] = type: in vivo, human
Method in brief: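 Pooled noncompartmental data from 17 phase 1 studies in healthy subjects, fasted or light meal, no co-administered drugs; solution, suspension or tablet, 0.5–300 mg. Single dose: AUCinf; multiple dose: steady-state AUCtau (tau 24 h), day-1 Cmax.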

UGT1A9 [2] = experiment: UGT1A9 genotype analysis of ertugliflozin AUC pooled from phase 1 studies; type: in vivo, human; details: for Predicted mean (90% CI) ertugliflozin AUC: Wild type, fasted
Method in brief: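 AUC pooled from 20 phase 1 studies of fasted oral tablets in genotyped healthy subjects. Linear AUC-versus-dose model as for dose proportionality. Three UGT1A9 variants (*1b homozygous/heterozygous, -2152 heterozygous, *3 heterozygous) entered together as categorical covariates on slope, giving fold change versus wild type for all alleles.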

[3] = cited from earlier work
UGT1A9 [4] = details: in vitro; cited from earlier work
UGT2B7 and UGT2B4 = details: in vitro; cited from earlier work
[5] = coadministration of rifampin; cited from earlier work
[6] = coadministration of mefenamic acid; PBPK modeling; cited from earlier work
[7] = primary metabolites in plasma; cited from earlier work
[8] = 5-mg tablet, fasted state, full model bootstrap

predicted mean AUC [1, 8]: 437 ng·h/mL | predicted mean Cmax [1, 8]: 88.7 ng/mL | predicted mean AUC ([1]; 15-mg tablet, fasted state, full model bootstrap): 1380 ng·h/mL | AUC higher versus the tablet form ([1]; administered as a solution): 16% | Cmax lower versus the tablet form ([1]; administered as a solution): 18% | AUC lower relative to fasting administration ([1]; administered with a light meal): 10% | Cmax lower relative to fasting administration ([1]; administered with a light meal): 46% | AUC intercept, Estimate (RSE, %) ([1]; base model): –26.5 (28.8) ng·h/mL | AUC slope, Estimate (RSE, %) ([1]; base model, AUC as linear function of dose): 93.2 (1.50) ng·h/mL/mg | Cmax slope, Estimate (RSE, %) ([1]; base model, Cmax as linear function of dose): 16.2 (2.20) ng/mL/mg | relationship of AUC and Cmax to dose ([1]; dose range 0.5 to 300 mg, healthy subjects): dose‐proportional | AUC intercept, Estimate (RSE, %) ([1]; full model): –33.7 (33.2) ng·h/mL | Solution covariate: fold change in AUC slope vs tablet, Estimate (RSE, %) ([1]; full model): 1.16 (6.35) | Solution covariate: fold change in Cmax slope vs tablet, Estimate (RSE, %) ([1]; full model): 0.821 (7.08) | Suspension covariate: fold change in AUC slope vs tablet, Estimate (RSE, %) ([1]; full model): 1.04 (3.44) | Suspension covariate: fold change in Cmax slope vs tablet, Estimate (RSE, %) ([1]; full model): 0.897 (4.77) | effect of suspension formulation on AUC or Cmax relative to tablet ([1]; full model): did not have a significant effect | AUC slope, Estimate (RSE, %) ([1]; full model, tablet, fasted): 94.1 (1.76) ng·h/mL/mg | Cmax slope, Estimate (RSE, %) ([1]; full model, tablet, fasted): 17.7 (1.92) ng/mL/mg | decrease in AUC compared with wild-type UGT1A9 (UGT1A9 [2]; UGT1A9-2152 heterozygous and UGT1A9*1b heterozygous variants combined): 7.3% | combined effect on AUC (fold vs wild type) (UGT1A9 [2]; UGT1A9-2152 heterozygous and UGT1A9*1b heterozygous variants, 0.988 × 0.938): 0.927 | Predicted mean (90% CI) ertugliflozin AUC (UGT1A9 [2]; 5 mg tablet): 436 ng·h/mL | Predicted mean (90% CI) ertugliflozin AUC (UGT1A9 [2]; 15 mg tablet): 1410 ng·h/mL | AUC intercept, Estimate (RSE, %) (UGT1A9 [2]; base model): –63.9 (16.3) ng·h/mL | AUC slope, Estimate (RSE, %) (UGT1A9 [2]; base model): 96.7 (1.89) ng·h/mL/mg | AUC intercept, Estimate (RSE, %) (UGT1A9 [2]; full model): –50.1 (22.8) ng·h/mL | effect of UGT1A9-2152 heterozygous variant on AUC (UGT1A9 [2]; full model, 95%CI included 1): did not have a significant effect | AUC slope, Estimate (RSE, %) (UGT1A9 [2]; full model, UGT1A9 wild-type subjects): 97.1 (3.25) ng·h/mL/mg
Compound: CCOc1ccc(Cc2cc([C@]34OC[C@](CO)(O3)[C@@H](O)[C@H](O)[C@H]4O)ccc2Cl)cc1 [ertugliflozin]
clinical relevance of UGT1A9 genotype effect on ertugliflozin exposure (UGT1A9 [2]; healthy subjects): did not have any clinically meaningful effects | effect of high-fat meal on ertugliflozin AUC ([3]; 15-mg commercial tablet): no meaningful effect | effect on ertugliflozin exposure of administration with food [3]: No clinically meaningful effect | share of ertugliflozin biotransformation accounted for by glucuronidation [3]: ~90% | administered dose recovered in urine and feces as unchanged ertugliflozin ([3]; mass-balance study in humans): ~35% | median time to maximum plasma concentrations (Tmax) ([3]; multiple doses, fed): 2.0 h | median time to maximum plasma concentrations (Tmax) ([3]; single doses, fasted): 1.0 h | share of glucuronide metabolite formation catalyzed by UGT1A9 (UGT1A9 [4]): 81% | share of ertugliflozin glucuronidation by UGT2B7 and UGT2B4 (UGT2B7 and UGT2B4): 19% | reduction in ertugliflozin AUC [5]: ~39% | increase in ertugliflozin AUC [6]: ~1.5 fold

Compound: CCOc1ccc(Cc2cc([C@]34OC[C@](CO)(O3)[C@@H](O)[C@H](O[C@@H]3O[C@H](C(=O)O)[C@@H](O)[C@H](O)[C@H]3O)[C@H]4O)ccc2Cl)cc1 [ertugliflozin‐3‐O‐β‐glucuronide]
pharmacological activity of metabolite [7]: pharmacologically inactive

Compound: ertugliflozin‐2‐O‐β‐glucuronide
pharmacological activity of metabolite [7]: pharmacologically inactive
